Usually Ki stands for the dissociation constant of the complex between target and ligand, obtained from inhibition or displacement. In general, AUC refers to concentration integrated over time. A word on the AUC(0-t): it is the area under the concentration-time curve up to a stated or last time point. A higher AUC(0-t) goes with high exposure. The Cmax is the maximum level reached in the sampled fluid or tissue. Broadly, the MRT is a mean duration of stay, worked out from the concentration-time curve. By half-life is commonly meant the time needed for the level to fall by half in the phase considered. High values mean slow loss, low ones fast loss. What is called Dmax is the largest share of the target that was removed.

These results are taken from paper PMC10333676 (Redox Biology, 2023).

Series [1] deals with KEAP1 (Homo sapiens, UniProt Q14145). Put plainly: KEAP1 degradation in HepG2 cells by western blotting. The format is cell-based. To be noted: for reduction of KEAP1 level: HepG2, 1 μM, 6 h. In a few lines: (§1)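 CRBN-knockdown HepG2 clones were made with pGIPZ lentiviral shRNA (virus from transfected HEK293T, with 5 μg/mL polybrene) and GFP-FACS sorting. Lysates were western blotted and densitometry came from three independent experiments.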
Sequence of KEAP1 (Homo sapiens, UniProt Q14145) (Q14145 whole entry): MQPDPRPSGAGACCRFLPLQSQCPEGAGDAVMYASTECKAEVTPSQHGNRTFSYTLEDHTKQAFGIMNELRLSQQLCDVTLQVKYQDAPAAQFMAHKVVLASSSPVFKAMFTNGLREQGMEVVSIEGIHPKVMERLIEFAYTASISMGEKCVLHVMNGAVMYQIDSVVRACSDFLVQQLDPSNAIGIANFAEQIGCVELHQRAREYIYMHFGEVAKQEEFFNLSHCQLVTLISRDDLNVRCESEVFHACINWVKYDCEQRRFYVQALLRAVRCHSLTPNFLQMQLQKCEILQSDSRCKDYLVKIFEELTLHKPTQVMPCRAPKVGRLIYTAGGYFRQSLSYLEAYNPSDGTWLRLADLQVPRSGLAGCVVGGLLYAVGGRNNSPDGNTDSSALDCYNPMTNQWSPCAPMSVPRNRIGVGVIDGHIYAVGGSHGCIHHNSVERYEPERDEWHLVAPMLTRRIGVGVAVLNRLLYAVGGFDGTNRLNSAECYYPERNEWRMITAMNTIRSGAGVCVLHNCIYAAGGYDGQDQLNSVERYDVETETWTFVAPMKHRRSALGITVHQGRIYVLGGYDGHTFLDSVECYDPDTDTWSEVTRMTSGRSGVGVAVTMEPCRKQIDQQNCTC
Background: Immunoblotting shows a protein as a band on a membrane.

In series [2] the target is T1, Mutant Magnetospirillum gryphiswaldense cereblon isoform 4 (MsCI4^WW/FF) (Magnetospirillum gryphiswaldense, UniProt A4TVL0, W36F/W59F).
T1 sequence (A4TVL0 1-124 W36F/W59F): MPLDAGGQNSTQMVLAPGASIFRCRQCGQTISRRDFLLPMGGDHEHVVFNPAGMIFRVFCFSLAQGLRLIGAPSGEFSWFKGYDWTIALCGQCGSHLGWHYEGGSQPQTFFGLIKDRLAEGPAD
Put plainly: FRET-based competitive binding assay. In a few lines: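 Competitive FRET binding used mutant cereblon isoform 4 (MsCI4WW/FF) with the reporter ligand MANT-uracil. Buffer was 20 mM Tris pH 7.5, 150 mM NaCl, 5 mM 2-mercaptoethanol, final DMSO ≤0.02%. Tryptophan was read at ex 295/em 350 nm and FRET emission at 440 nm. Ligands were titrated to reduce the FRET signal, with MANT-uracil autofluorescence as blank and thalidomide as positive control; triplicates.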

The test system of series [3] is HMOX1, NQO1, GCLC and GCLM (the target genes of NRF2). Put plainly: NRF2 target gene expression by qRT-PCR in AML12 cells. Particulars: AML12, 100 nM. The class given is cell-based, mouse. An outline of the steps:
(§2)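 Cells got test compound 100 nM for indicated times. RNA was extracted with TRIzol, reverse-transcribed, and HMOX1, NQO1, GCLC and GCLM were quantified by qRT-PCR. Values were normalized to GAPDH and expressed as relative levels by ΔΔCt.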

The target in series [4] is CRBN (Homo sapiens, UniProt Q96SW2). Put plainly: CRBN protein level in HepG2 cells by western blotting. To be noted: HepG2, 100 or 300 nM, 24 h. The class given is cell-based. In a few lines: as §1
Sequence of CRBN (Q96SW2 whole entry): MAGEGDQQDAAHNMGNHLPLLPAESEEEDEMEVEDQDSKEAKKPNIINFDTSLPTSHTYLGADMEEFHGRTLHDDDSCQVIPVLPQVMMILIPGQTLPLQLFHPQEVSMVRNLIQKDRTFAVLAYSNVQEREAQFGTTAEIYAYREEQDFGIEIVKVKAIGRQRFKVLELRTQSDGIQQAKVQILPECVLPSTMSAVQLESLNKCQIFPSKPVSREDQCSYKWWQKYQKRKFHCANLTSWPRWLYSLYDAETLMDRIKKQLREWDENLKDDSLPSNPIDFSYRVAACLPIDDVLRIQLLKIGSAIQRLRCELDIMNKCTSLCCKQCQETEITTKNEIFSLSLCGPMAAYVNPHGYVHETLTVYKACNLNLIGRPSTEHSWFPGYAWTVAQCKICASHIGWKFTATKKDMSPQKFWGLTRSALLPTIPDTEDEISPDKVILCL
Series [5] is described as follows: In vivo pharmacokinetics in ICR mice. Details: species or system mouse. To be noted: for AUC / AUC(0-t) / Cmax / MRT / half-life: male, ICR, mouse, plasma. In a few lines:
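Male ICR mice (7–8 weeks, 30–35 g) received test compound at 3 mg/kg IP or PO. Plasma concentration–time profiles were measured and PK parameters were derived by non-compartmental analysis.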

Series [6] has as its system NRF2. Put plainly: Nuclear translocation of NRF2 in AML12 cells. The format is cell-based, mouse. In a few lines: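 Nuclear fractionation: AML12 cells got test compound 300 nM for indicated times. Cells were pelleted (4000 G, 4 °C), extracted in nuclear buffer, frozen, then spun at 15,000 G for 20 min. Fractions were BCA-quantified and western blotted (GAPDH cytosolic, Lamin B nuclear loading controls), with densitometry from three independent experiments. Immunofluorescence: 100 or 300 nM for 3 h, 4% PFA, 0.1% Triton X-100, NRF2 stain, DAPI, confocal imaging.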

Series [7] has as its system NRF2. Put plainly: Nuclear translocation of NRF2 in HepG2 cells. The class given is cell-based, human.
Series [8] has as its system primary mouse hepatocytes. Put plainly: APAP-induced ROS generation. To be noted: 100 nM 6 h before APAP 20 mM. The format is cell-based. An outline of the steps: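 Primary hepatocytes came from 8–10-week male C57BL6/N mice by collagenase perfusion and were cultured in medium 199 with 10% FBS, 10 nM dexamethasone and 23 mM HEPES. The next day cells got test compound 100 nM for 6 h, then 50 μM DCF-DA (serum-free, 30 min, 37 °C), a wash and 20 mM APAP. Fluorescence (ex488/em525) was read every 20 min for 10 h; n = 4 per group.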

Series [9] relates to AML12 cells. Put plainly: APAP-induced loss of cell viability. The class given is cell-based, mouse. To be noted: AML12, APAP 15 mM, 24 h, MTT.
In series [10] the test system is HMOX1, NQO1, GCLC and GCLM (the target genes of NRF2). Put plainly: NRF2 target gene expression by qRT-PCR in HepG2 cells. Particulars: HepG2, 100 nM. The class given is cell-based, human. In a few lines:
as §2
(Real-time PCR tracks product formation cycle by cycle.)

Series [11] relates to C57BL/6 N male mice. Put plainly: Acetaminophen. The class given is in vivo, mouse.
Series [12] deals with AML12 cells. Put plainly: APAP-induced ROS generation. The class given is cell-based, mouse. Particulars: AML12, APAP 5 mM, 4 h, 300 nM of SD2267. An outline of the steps: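 AML12 mouse hepatocytes (DMEM/F-12, 10% FBS, ITS-pyruvate, dexamethasone 40 ng/mL) were seeded and exposed the next day to 5 mM APAP with or without test compound. After 4 h, cells were loaded with 50 μM DCF-DA in serum-free medium for 30 min at 37 °C and washed. Fluorescence was read at ex488/em525.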

The subject of series [13] is AML12 cells. Put plainly: APAP-induced mitochondrial ROS. The format is cell-based, mouse. Particulars: AML12, APAP 5 mM, 8 h. In a few lines: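 AML12 cells were exposed to 5 mM APAP with or without test compound for 8 h. They were then stained with 5 μM MitoSOX Red (mitochondrial ROS, red fluorescence) or 0.25 μg/mL JC-1 (green monomer fluorescence, rising as membrane potential falls). Intensities were read by flow cytometry; means ± SEMs, n = 3 per group.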

Series [14] addresses T2, KEAP1 (Mus musculus, UniProt Q9Z2X8). Put plainly: KEAP1 degradation in AML12 cells by western blotting. The format is cell-based. An outline of the steps:
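AML12 cells got test compound for 24 h over a concentration series (DC50/Dmax) or 100 nM over a time course (DT50). Co-treatments: MG132 5 μM with 100 or 300 nM for 4 h; CQ 20 μM for 18 h, then 100 or 300 nM for 6 h; pomalidomide or TD-165 1 μM for 3 h, then 100 nM for 6 h. KEAP1 was read by western blot (RIPA, SDS-PAGE, PVDF, ECL) with densitometry from three independent experiments.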

Series [15] addresses T2, KEAP1. Put plainly: KEAP1 degradation in primary mouse hepatocytes by western blotting. The format is cell-based. To be noted: 1 to 1000 nM, 24 h. In a few lines:
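Primary hepatocytes from male C57BL6/N mice were collagenase-perfused and plated in medium 199 with 10% FBS, 10 nM dexamethasone and 23 mM HEPES. […] KEAP1 was read by western blot. DC50 and Dmax came from densitometry of three independent experiments.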

For series [16], the target named is T1, Mutant Magnetospirillum gryphiswaldense cereblon isoform 4 (MsCI4^WW/FF). Particulars: read-out: published Kd of MANT-uracil to MsCI4^WW/FF; cited from earlier work.
Setting [17] is: SD2267 3 mg/kg IP 2 h after APAP 250 mg/kg IP, 6 h.

T2 sequence (Q9Z2X8 whole entry): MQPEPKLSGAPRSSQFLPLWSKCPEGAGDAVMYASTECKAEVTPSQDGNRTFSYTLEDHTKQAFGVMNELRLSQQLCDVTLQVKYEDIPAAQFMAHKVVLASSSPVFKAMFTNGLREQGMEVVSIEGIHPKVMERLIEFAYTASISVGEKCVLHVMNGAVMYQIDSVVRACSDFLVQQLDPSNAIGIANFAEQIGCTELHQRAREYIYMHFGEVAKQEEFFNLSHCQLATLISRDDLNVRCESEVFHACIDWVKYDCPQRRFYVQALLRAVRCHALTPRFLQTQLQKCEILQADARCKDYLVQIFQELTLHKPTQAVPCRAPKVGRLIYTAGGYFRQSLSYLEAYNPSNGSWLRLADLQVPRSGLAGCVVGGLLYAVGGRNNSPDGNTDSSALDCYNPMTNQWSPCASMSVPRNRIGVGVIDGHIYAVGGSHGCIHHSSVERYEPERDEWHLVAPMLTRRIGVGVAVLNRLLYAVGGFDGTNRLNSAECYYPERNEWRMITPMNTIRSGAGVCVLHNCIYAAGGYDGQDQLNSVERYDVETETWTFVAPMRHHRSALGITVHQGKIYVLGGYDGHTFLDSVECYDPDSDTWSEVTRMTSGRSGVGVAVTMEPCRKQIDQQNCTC

For the compound `Cc1ccc(C(CC(=O)O)c2cc(OCCCCCCCCNc3ccc4c(c3)C(=O)N(C3CCC(=O)NC3=O)C4=O)c3c(c2)nnn3C)cc1CN1C[C@@H](C)Oc2ccccc2S1(=O)=O` (stereo partly drawn) [SD2268], the “reduction of KEAP1 level” value in series [1] is recorded as 7%. The same compound returned a Ki in series [2] of 8.15 ± 5.71 µM.
Turning to `Cc1ccc(C(CC(=O)O)c2cc(OCCCCCCCCNc3cccc4c3C(=O)N(C3CCC(=O)NC3=O)C4=O)c3c(c2)nnn3C)cc1CN1C[C@@H](C)Oc2ccccc2S1(=O)=O` (stereo partly drawn) [SD2267], the “mRNA expression levels of HMOX1, NQO1, GCLC and GCLM” value in series [3] was “significantly increased”. Also, the CRBN degradation result in [4] was “not degraded”. Further, the Tmax in series [5] (PO, 3 mg/kg, mice, n = 3, median with range) is 80 [60–120] min. In series [5] (ip, 3 mg/kg), this compound had an AUC of 7800 ng·h/mL, an AUC(0-t) of 7720 ng·h/mL, a Cmax of 1970 ± 870 ng/mL and an MRT of 4.83 h. Besides, the half-life in [5] (ip, 3 mg/kg) was 3.67 ± 0.283 h. Besides, in [5] (po, 3 mg/kg), the AUC is 597 ng·h/mL, the AUC(0-t) was 497 ng·h/mL, the maximum concentration (Cmax) is 172 ± 116 ng/mL and the MRT was 12.1 h. For the same compound, the half-life in series [5] (po, 3 mg/kg) was 12.3 ± 1.7 h. Besides, in series [5] (oral parameters much lower than those of IP), the oral bioavailability entry is listed as “low oral bioavailability”. The “Nuclear NRF2 (nuclear fractionation, western blotting)” value in [6] (AML12, 300 nM, within 3 h) is “significantly upregulated”. Besides, in [6] (AML12, 100 or 300 nM, 3 h), the “amount and nuclear localization of NRF2 (immunofluorescence, confocal microscopy)” value was “increased”. In addition, the “Nuclear NRF2 (nuclear fractionation, western blotting)” value in [7] (HepG2, 100 nM, within 3 h) was “significantly upregulated”. The “amount and nuclear localization of NRF2 (immunofluorescence, confocal microscopy)” value in series [7] (HepG2, 100 or 300 nM, 3 h) is listed as “increased”. Besides, the “APAP-induced ROS generation” value in series [8] was “significantly reduced”. Also, the “Half-life (DT50) of KEAP1” value in series [1] (HepG2, 100 nM) amounted to 2.6 h. Also, the “reduction of KEAP1 level” value in series [1] stood at 64%. Moreover, the Dmax at 0.3 µM in [1] (HepG2, read-out: maximum degradation efficacy (Dmax)) is 82.3%. Also, the DC50 in series [1] (read-out: half-maximal degradation concentration (DC50), HepG2, 24 h, 1 to 1000 nM) worked out at 0.0081 µM. The “KEAP1 levels in CRBN knockdown cells” value in [1] (shCRBN #10 HepG2, 100 or 300 nM, 24 h) is recorded as “not affected”. In addition, the “KEAP1 degradation in control cells” value in series [1] (shCon HepG2, 100 or 300 nM, 24 h) is on record as “effectively degraded KEAP1”. Also, the “cell viability decreased by APAP” value in [9] is “significantly recovered”. Further, in series [10], the “mRNA expression levels of NRF2 target genes” value is “significantly increased”. Moreover, the “KEAP1 protein level in the liver compared to APAP” value in series [11] (1 mg/kg IP, western blotting, p = 0.08) is recorded as “a trend towards a decrease”. In addition, in series [11] (3 mg/kg IP), the “increase of liver protein level of NRF2 and HO-1 versus APAP-only group” value is “significantly greater”; the “phosphorylation of JNK induced by APAP in liver” value is on record as “significantly reduced”. In series [11] (3 mg/kg, 2 h post-treatment after APAP 250 mg/kg), the “hepatic necrosis (HE staining)” value was “significantly reduced”. The “liver GSH to GSSG ratio decreased by APAP” value in [11] (1 or 3 mg/kg IP) was “significantly and dose-dependently recovered”. Further, the “number of TUNEL-positive cells” value in series [11] (APAP + 3 mg/kg of SD2267, 369 in APAP-treated mice, HPF x400) was determined as 123 cells per HPF. Also, in [11] (setting [17]), the “decrease of APAP-induced serum ALT increase” value is recorded as around 1.9 fold and the “decrease of APAP-induced serum AST increase” value is given as around 2.2 fold. In addition, in series [12], the “APAP-induced increase of DCF-DA fluorescence intensity” value is reported as “significantly attenuated”. In addition, in series [13], the “APAP-induced increment of JC-1 green fluorescence intensity” value is listed as “significantly reduced” and the “MitoSOX Red fluorescence intensity versus APAP only” value is reported as “significantly lower”. Moreover, the “Half-life (DT50) of KEAP1” value in [14] (AML12, 100 nM) amounted to 2.2 h. The “KEAP1 degradation under autophagy inhibition by chloroquine” value in series [14] (AML12, CQ 20 μM 18 h prior to SD2267 100 or 300 nM 6 h) is “did not abolish”. Further, the “KEAP1 degradation in the presence of pomalidomide or TD-165” value in series [14] (AML12, POM 1 μM or TD-165 1 μM 3 h prior to SD2267 100 nM 6 h) is on record as “attenuated”. The “KEAP1 degradation in the presence of MG132” value in series [14] (AML12, SD2267 100 or 300 nM, MG132 5 μM, 4 h) is listed as “could not degrade KEAP1”. In addition, in series [14] (AML12, read-out: maximum degradation efficacy (Dmax)), the Dmax at 0.3 µM is 76.5%. Further, the DC50 in series [14] (read-out: half-maximal degradation concentration (DC50), AML12, 24 h, 1 to 1000 nM) was 0.0168 µM. In addition, the Ki in series [2] is 0.0577 ± 0.0175 µM. The KEAP1 degradation result in series [15] is reported as “dose-dependently degraded”.
Turning to `CNc1ccccc1C(=O)NCCn1ccc(=O)[nH]c1=O` [MANT-uracil, 1-(N-2-MANT-imidoethyl)-uracil], the Kd in [16] is 3.3 µM.
As for `Cc1ccc(C(CC(=O)O)c2cc(OCCCCNc3cccc4c3C(=O)N(C3CCC(=O)NC3=O)C4=O)c3c(c2)nnn3C)cc1CN1C[C@@H](C)Oc2ccccc2S1(=O)=O` (stereo partly drawn) [SD2269], the “reduction of KEAP1 level” value in series [1] is “no effect”. In [2], this compound gave a Ki of 0.0648 ± 0.0132 µM.
